Screens from PubChem.
In the library only some 9.2% were active in any assay of this set; here they are far more common.
H69AR inhibit: growth inhibitors of human H69AR lung tumor cells; H69AR lung tumor viability, ATP luminescence, 72 h; active compounds read low; viability, % at 10 µM; 85,000 tested, 6% active; AID 598;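 active = viability at or below 40%; inactive = viability above 40%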;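 note: multidrug resistant small cell line overexpressing MRP-1 efflux transporter; 100% = mean luminescence of untreated control wells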
ERb coact inh: ER-beta (human) coactivator binding inhibition; Q92731; TR-FRET ER-beta LBD / SRC1-Cy5 peptide binding; receptor agonist-loaded with 1 µM estradiol; inhibition, % at 25.6 µM; 86,000 tested, 1.3% active; AID 633;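 active = compounds whose percent inhibition of the receptor-coactivator binding signal exceeds about 50% in the single-dose screen, limit read from the data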;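 note: 0% = receptor plus peptide wells without compound and 100% = peptide-only wells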
ERa coact inh: ER-alpha (human) coactivator binding inhibition; inhibition, % at 25.6 µM; P03372; TR-FRET ER-alpha LBD / SRC-1 peptide, estradiol-bound; AID 629; 86,000 tested, 1.7% active; in the data active = inhibition above about 50%;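 note: 0% = receptor plus peptide control and 100% = peptide only without receptor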
Target sequence (P03372 whole entry, looked up, the tested form may be a part): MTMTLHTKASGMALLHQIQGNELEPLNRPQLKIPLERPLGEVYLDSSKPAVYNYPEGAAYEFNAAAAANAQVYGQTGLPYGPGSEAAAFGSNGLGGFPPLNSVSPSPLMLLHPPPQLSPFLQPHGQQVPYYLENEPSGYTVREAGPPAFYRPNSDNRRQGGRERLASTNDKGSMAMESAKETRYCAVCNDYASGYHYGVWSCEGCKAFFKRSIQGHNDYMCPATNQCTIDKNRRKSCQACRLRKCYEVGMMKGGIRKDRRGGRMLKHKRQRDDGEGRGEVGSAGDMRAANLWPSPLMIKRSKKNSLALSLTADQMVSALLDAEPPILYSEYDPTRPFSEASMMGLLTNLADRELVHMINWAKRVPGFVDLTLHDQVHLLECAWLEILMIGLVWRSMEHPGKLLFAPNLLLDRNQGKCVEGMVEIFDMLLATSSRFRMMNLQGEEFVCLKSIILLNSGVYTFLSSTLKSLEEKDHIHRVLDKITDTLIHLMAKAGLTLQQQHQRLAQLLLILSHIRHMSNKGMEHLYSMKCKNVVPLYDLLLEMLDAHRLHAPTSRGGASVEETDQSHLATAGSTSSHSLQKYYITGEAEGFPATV
Lung fibro prol: blocks proliferation of human lung fibroblasts; LL 47 human lung fibroblast viability, ATP luminescence; active compounds read low; viability, % at 10 µM; 85,000 tested, 1.1% active;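 active = viability at or below 50% in the single dose screen; inactive = viability above 50%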;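 note: compound exposure lasted 72 h before the ATP readout; 100% = median luminescence of untreated cell-only wells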
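Signal: luminescent ATP detection, CellTiter-Glo; assay system: LL 47 human lung fibroblasts; input: 1,150 cells/well; incubation: overnight cell rest, 72 h compound treatment at 37 °C; measure: % viability versus median cells-only luminescence; medium: IMEM growth medium with 15% fetal bovine serum; dosing: compound addition at 0.1% DMSO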
ERa SRC1 pot: enhances coactivator binding to human estrogen receptor alpha | P03372 | TR-FRET ERalpha-LBD/SRC-Cy5 coactivator binding, 2 h; 100 = basal binding, no effect | coactivator binding (% of control), % at 25.6 µM | 86,000 tested, 1.3% active; in the data active = activity above about 200%;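 note: binding measured in presence of low estradiol as agonist stimulus; 0% = peptide alone without receptor and 100% = receptor with peptide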
HUVEC inhibit: human endothelial cell proliferation inhibition; 86,000 tested, 1.1% active; viability, % at 10 µM (by protocol); AID 648; HUVEC proliferation, CellTiter-Glo luminescence, 72 h; active compounds read low;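 active = viability at or below 30%; inactive = viability above 30%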;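 note: 100% = median luminescence of DMSO-only cell control wells on each plate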
* hit, by the source's call; nt = no result shown; [ ] = dose if it differs, or a comment.

SMILES	H69AR inhibit	ERb coact inh	ERa coact inh	Lung fibro prol	ERa SRC1 pot	HUVEC inhibit
CSc1nc2ccc(NS(=O)(=O)c3ccc(Cl)s3)cc2s1	91.5	5.4	10.5	104.3	97.6	92.6
Cc1ccc(C2CC2C(=O)NNC(=S)Nc2cccc(C)c2)cc1 (configuration not stated)	61.9	-4.0	-79.2	91.6	95.5	86.3
CCCCOc1ccc(C2OC34CCCCC3C(C#N)(C#N)C2(C#N)C(=N)O4)cc1 (configuration not stated)	42.7	-3.1	-14.8	88.3	98.8	83.5
CCn1cc(C(=O)NCc2cccc(F)c2)c(=O)c2cc(F)c(N3CCN(C(=O)c4ccco4)CC3)cc21	16.2*	2.8	1.1	88.9	106.7	63.1
CCCc1nn(-c2cc(Cl)ccc2OC)c2c1C(=O)CC(C)(C)C2	21.8*	-6.6	1.2	80.0	115.1	85.2
COC(=O)C1=C(O)C(C(=O)OC)C(c2ccc(C)cc2)C(C#N)(C#N)C1c1ccc(C)cc1 (configuration not stated)	4.0*	-7.8	0.8	83.0	92.7	79.5
O=C1[C@@H]2[C@H](C(=O)N1Cc1ccco1)[C@H]1C=C[C@@H]2C1	92.3	2.0	-1.6	98.8	88.2	91.9
CN(CC(=O)NCCN1CCN(Cc2ccccc2)CC1)S(=O)(=O)c1cccc2nsnc12	94.7	5.4	3.6	96.8	764.1*[fluorescence artefact?]	97.0
Cc1ccc(S(=O)(=O)/N=C(\CSC(N)=O)Nc2ccccc2)cc1	24.3*	-0.7	2.0	96.3	113.2	95.5
CCCN(CCC)CCNC(=O)C(NS(=O)(=O)c1ccc2c(c1)CCC(=O)N2)c1ccccc1 (configuration not stated)	97.5	-1.8	-2.3	102.5	108.4	96.0
Cc1oc(-c2ccccc2Cl)cc1-c1nn2c(-c3ccco3)nnc2s1	100.2	52.1*[fluorescence artefact?]	57.8*	89.9	166.2	66.0
O=C(c1ccco1)N1CCN(c2nc(C3CC3)nc3c2nnn3Cc2ccccc2Cl)CC1	52.5	-16.6	-14.2	97.4	89.2	86.7
COc1ccccc1C(=O)Nc1c2c(nn1-c1cccc(C)c1C)CS(=O)(=O)C2	94.2	-5.7	31.9	72.3	410.2*[fluorescence artefact?]	90.9
CCCc1nn(C(=O)c2ccccc2)c2c1C(=O)CC(C)(C)C2	91.1	-3.6	-0.5	101.2	97.3	93.4
Nc1nnc(-c2ccccc2)c(-c2ccccc2)n1	89.6	-6.0	4.8	87.3	93.6	96.0
CSCCC(NC(=O)COc1ccccc1)C(=O)N1CCN(c2ccccc2F)CC1 (configuration not stated)	92.2	-5.9	-7.0	94.3	119.3	107.0
CCN(c1ccccc1)S(=O)(=O)c1ccc(N)c(OC)c1	17.1*	-7.1	-8.7	72.4	98.0	54.6
Cc1conc1NC(c1cccs1)c1ccc2cccnc2c1O (configuration not stated)	19.1*	46.4	56.8*[fluorescence artefact?]	3.1*	66.2	23.7*
Oc1ccc(C=Nc2ccc(N3CCOCC3)cc2)c(O)c1	68.7	68.6*	57.6*	104.8	49.0	70.0
CC(C)[C@H](NC(=O)NCc1ccco1)C(=O)O	103.8	5.2	-5.4	96.6	107.4	102.7
CC(C)CCSc1nc(N2CCOCC2)c2c(c1C#N)CC(C)(C)OC2	59.5	-8.7	-4.6	88.4	115.7	79.8
COc1ccc(NC(=O)Cn2nnc(-c3ccccc3NC(=O)c3cccs3)n2)cc1	7.5*	30.3	32.8	nt	237.5*[fluorescence artefact?]	31.6
O=C(Nc1ccc2nc(-c3cccnc3)[nH]c2c1)c1ccco1	72.9	-3.6	-0.6	98.2	104.0	113.8
COc1ccccc1NC(=O)C1C2C=CC3(CN(Cc4cccnc4)C(=O)C13)O2 (configuration not stated)	100.5	-8.7	-6.2	102.2	120.9	98.0
Cc1ccc(NC(=O)CSc2nnc(-c3ccc(S(=O)(=O)N4CCCC4)cc3)o2)cc1C	32.2*	8.2	34.2	92.0	139.3	53.2
SMILES	H69AR inhibit	ERb coact inh	ERa coact inh	Lung fibro prol	ERa SRC1 pot	HUVEC inhibit
Cc1ccc(NC(=O)NC2CCCN2S(=O)(=O)c2ccc(Cl)cc2)cc1 (configuration not stated)	86.8	-3.6	-2.5	96.2	100.2	90.0
Cc1ccc(NC2c3ncccc3C(=O)N2c2ccccc2C)cc1C (configuration not stated)	100.0	20.8	-45.3	95.8	542.8*[fluorescence artefact?]	82.4
CCOC(=O)c1c(NC(=O)CSc2nc(C)cc(C)c2C#N)sc(C(C)=O)c1C	18.9*	49.1	61.2*[fluorescence artefact?]	58.6	678.1*[fluorescence artefact?]	38.4
Cc1ccc(C(=O)CC(C(=O)O)n2cccn2)cc1 (configuration not stated)	101.1	-3.3	-2.0	92.6	129.7	92.1
Cn1c(SCc2ccc(F)cc2)nnc1-c1ccccn1	nt	26.6	28.6	110.6	103.8	102.2
Cc1ccc(F)cc1NC(=O)c1c(-c2ccccc2)noc1C	93.8	-13.5	-2.8	88.6	117.6	90.8
CSc1nnc(-c2sc3cc(Cl)ccc3c2Cl)n1C	26.7*	-2.4	3.2	92.9	118.3	62.2
COC(=O)Nc1ccc(S(=O)(=O)N2c3ccccc3CCC2C)cc1 (configuration not stated)	16.4*	2.8	0.1	49.0*	85.6	69.0
COc1ccc(CCN2C(=O)C3C4CC(C5C(C(=O)O)=NOC45)C3C2=O)cc1OC (configuration not stated)	92.7	-5.6	2.5	97.3	168.3	102.9
CCCOc1ccccc1-n1sc2c(c1=S)-c1cc(OC)cc3c1N(C(=O)C3=O)C2(C)C	1.5*	-1.3	1.1	74.5	110.4	47.5
c1ccc(CNCc2ccc3c(c2)OCO3)nc1	95.9	-5.5	-3.9	73.8	103.2	110.6
CC1CN(C(=O)CCN2C(=O)c3ccccc3C2=O)CC(C)O1 (configuration not stated)	89.3	-2.1	-0.1	105.7	105.2	105.5
CCc1[nH]nc2c1C(c1ccc(Br)s1)C(C#N)=C(N)O2 (configuration not stated)	1.7*	-8.1	-0.3	24.4*	79.3	69.4
Oc1c(C=Nc2cccc3cccnc23)sc2ccccc12	17.1*	50.8*[fluorescence artefact?]	78.8*	42.2*	63.7	4.2*
COc1ccc2cc3cc(C(=O)Nc4ccc5c(c4)OCO5)oc3nc2c1	24.2*	39.4	23.5	108.1	158.7	10.4*
CCOc1ccc(-c2n[nH]c(C)c2Oc2ccccc2OC)c(O)c1	104.0	0.6	0.3	89.7	86.8	86.9
CCOc1cc(CN2CCN(C(=O)c3ccco3)CC2)ccc1OC	85.9	-15.9	-17.0	99.0	101.9	94.4
Cc1cc(N2CCC(C)CC2)nc(SCC(=O)c2ccccc2)n1	39.5*	-6.3	-2.6	92.4	85.9	87.6
CCOC(=O)C1=C(C)NC(=O)NC1c1ccco1 (configuration not stated)	97.3	66.1*	48.2	104.3	61.3	107.4
O=C(Nc1ccccc1F)c1cc2nc(C(F)F)cc(C(F)F)n2n1	88.1	2.1	9.7	99.2	103.1	123.8
Cc1sc2nc(SCC(=O)c3cccs3)n(Cc3ccco3)c(=O)c2c1C	58.7	-1.7	-3.4	83.7	84.8	23.8*
COc1ccc(C(=O)N2CCCN(C)CC2)cc1S(=O)(=O)N1CCCc2ccccc21	54.9	-11.4	-13.2	90.4	224.8*	90.6
Cc1ccccc1NC1=C(Cl)C(=O)OC1OC(=O)c1ccco1 (configuration not stated)	9.9*	-1.1	2.0	101.4	123.8	76.0
